ChEMBL document CHEMBL1128288, “7-Azetidinylquinolones as antibacterial agents. 3. Synthesis, properties and structure-activity relationships of the stereoisomers containing a 7-(3-amino-2-methyl-1-azetidinyl) moiety” (J Med Chem, 1995)
Values after ≈ are worked out from the molar mass of the structure shown.

Tests used:
Escherichia coli [1] = experiment: In vitro antibacterial activity measured as minimum inhibitory concentration, was evaluated on Escherichia coli ATCC 23559(Ec).; type: functional
How it was run: (§1)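 Serial 2-fold agar dilution in Mueller Hinton medium, run side by side with reference quinolones. Inoculum 10^5 cfu/mL; compound range 0.007–16 µg/mL.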

Bacillus cereus = experiment: In vitro antibacterial activity measured as minimum inhibitory concentration was evaluated on Bacillus cereus ATCC 11778 (Bc).; type: functional; how it was run: as §1
Enterobacter cloacae = experiment: In vitro antibacterial activity measured as minimum inhibitory concentration, was evaluated on Enterobacter cloacae ATCC 23355 (Ecl).; type: functional
Staphylococcus aureus [2] = experiment: In vitro antibacterial activity measured as minimum inhibitory concentration was evaluated on Staphylococcus aureus ATCC 25178 (Sa).; type: functional; how it was run: as §1
[3] = Solubility at pH 7.4 buffer.; type: physicochemical
How it was run: (§2)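 Excess solid was shaken 24 h at 25 °C in water or in 0.05 M phosphate buffer pH 7.4, then filtered (0.22 µm) with the first portion discarded. The filtrate was diluted with 0.1 N HCl or NaOH and measured spectrophotometrically at the compound's absorbance maximum.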

Enterococcus faecalis = experiment: In vitro antibacterial activity measured as minimum inhibitory concentration was evaluated on Streptococcus faecalis ATCC 10541 (Sf).; type: functional; how it was run: as §1
[4] = Solubility in water was determined at 25 degrees Centigrade; type: physicochemical; how it was run: as §2
Morganella morganii = experiment: In vitro antibacterial activity measured as minimum inhibitory concentration was evaluated on morganella morganii ATCC 8019 (Mm).; type: functional; how it was run: as §1
[5] = test system: Staphylococcus epidermidis; experiment: In vitro antibacterial activity measured as minimum inhibitory concentration was evaluated on Staphylococcus epidermidis ATCC 155-1 (Se).; type: functional; how it was run: as §1
Pseudomonas aeruginosa [6] = experiment: In vitro antibacterial activity measured as minimum inhibitory concentration was evaluated on Pseudomonas aeruginosa ATCC 10145 (Pa).; type: functional; how it was run: as §1
Bacillus subtilis = experiment: In vitro antibacterial activity measured as minimum inhibitory concentration was evaluated on Bacillus subtilis ATCC 6633(Bs).; type: functional; how it was run: as §1
Proteus vulgaris = experiment: In vitro antibacterial activity measured as minimum inhibitory concentration was evaluated on proteus vulgaris ATCC 8427 (Pv).; type: functional; how it was run: as §1
Klebsiella pneumoniae = experiment: In vitro antibacterial activity measured as minimum inhibitory concentration was evaluated on klebsiella pneumoniae ATCC 10031 (Kp).; type: functional
How it was run: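 Serial 2-fold agar dilution in Mueller Hinton medium, run side by side with reference quinolones.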

[7] = mouse, in vivo, po, 50 mg/kg
Staphylococcus aureus [8] = experiment: In vivo efficacy as ED50 against Staphylococcus aureus HS-93 by oral administration in mice.; type: functional; details: Staphylococcus aureus, po; read-out: ED50
How it was run: (§3)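 Mice, 4 groups of 10, infected intraperitoneally with slightly more than the LD100 of the organism. A single oral dose was given immediately after infection, with four doses (one per group) chosen from in vitro activity. Survival was scored after one week. ED50 (total dose, mg/kg, protecting 50%) was interpolated among group survival rates.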

Pseudomonas aeruginosa [9] = experiment: In vivo efficacy as ED50 against Pseudomonas aeruginosa HS-116 by oral administration in mice.; type: functional; how it was run: as §3
Escherichia coli [10] = experiment: In vivo efficacy as ED50 against Escherichia coli HM-42 by oral administration in mice.; type: functional; how it was run: as §3
[11] = Escherichia coli, ATCC 23559, read-out: MIC
[12] = Bacillus cereus, ATCC 11778, read-out: MIC
[13] = Enterobacter cloacae, ATCC 23355, read-out: MIC
[14] = Staphylococcus aureus, ATCC 25178, read-out: MIC
[15] = Enterococcus faecalis, ATCC 10541, read-out: MIC
[16] = Morganella morganii, ATCC 8019, read-out: MIC
[17] = Staphylococcus epidermidis, ATCC 155-1, read-out: MIC
[18] = Pseudomonas aeruginosa, ATCC 10145, read-out: MIC
[19] = Bacillus subtilis, ATCC 6633, read-out: MIC
[20] = Proteus vulgaris, ATCC 8427, read-out: MIC
[21] = Klebsiella pneumoniae, ATCC 10031, read-out: MIC
[22] = Pseudomonas aeruginosa, po, read-out: ED50
[23] = Escherichia coli, po, read-out: ED50

Compound	MIC (Escherichia coli [1]; [11]) [µg/mL]	MIC (Bacillus cereus; [12]) [µg/mL]	MIC (Enterobacter cloacae; [13]) [µg/mL]	MIC (Staphylococcus aureus [2]; [14]) [µg/mL]	solubility [3] [µg/mL]	MIC (Enterococcus faecalis; [15]) [µg/mL]	solubility [4] [µg/mL]	MIC (Morganella morganii; [16]) [µg/mL]	MIC [5, 17] [µg/mL]	MIC (Pseudomonas aeruginosa [6]; [18]) [µg/mL]	MIC (Bacillus subtilis; [19]) [µg/mL]	MIC (Proteus vulgaris; [20]) [µg/mL]	MIC (Klebsiella pneumoniae; [21]) [µg/mL]	AUC [7] [ng·h/mL]	ED50 (Staphylococcus aureus [8]) [mg/kg]	ED50 (Pseudomonas aeruginosa [9]; [22]) [mg/kg]	ED50 (Escherichia coli [10]; [23]) [mg/kg]	also measured
CCC[C@H](N)C(=O)N[C@@H]1CN(c2cc3c(cc2F)c(=O)c(C(=O)O)cn3-c2ccc(F)cc2F)[C@H]1C	0.5 (≈ 0.995 µM)	0.5 (≈ 0.995 µM)	1 (≈ 1.99 µM)	0.5 (≈ 0.995 µM)	> 500	4 (≈ 7.96 µM)	> 500	4 (≈ 7.96 µM)	0.5 (≈ 0.995 µM)	16 (≈ 31.8 µM)	0.25 (≈ 0.498 µM)	8 (≈ 15.9 µM)	0.25 (≈ 0.498 µM)	–	–	–	–	–
C[C@@H]1[C@@H](NC(=O)[C@@H](C)N)CN1c1nc2c(cc1F)c(=O)c(C(=O)O)cn2C1CC1	1 (≈ 2.48 µM)	1 (≈ 2.48 µM)	4 (≈ 9.92 µM)	1 (≈ 2.48 µM)	> 500	1 (≈ 2.48 µM)	> 500	8 (≈ 19.8 µM)	0.25 (≈ 0.62 µM)	16 (≈ 39.7 µM)	0.5 (≈ 1.24 µM)	8 (≈ 19.8 µM)	8 (≈ 19.8 µM)	0	–	–	–	–
C[C@H](N)C(=O)N[C@@H](C)C(=O)N[C@@H]1CN(c2nc3c(cc2F)c(=O)c(C(=O)O)cn3C2CC2)[C@H]1C	2 (≈ 4.22 µM)	16 (≈ 33.7 µM)	2 (≈ 4.22 µM)	4 (≈ 8.43 µM)	> 500	16 (≈ 33.7 µM)	> 500	4 (≈ 8.43 µM)	8 (≈ 16.9 µM)	16 (≈ 33.7 µM)	1 (≈ 2.11 µM)	8 (≈ 16.9 µM)	8 (≈ 16.9 µM)	19200	–	–	–	–
C[C@H](N)C(=O)N[C@@H]1CN(c2nc3c(cc2F)c(=O)c(C(=O)O)cn3C2CC2)[C@H]1C	0.12 (≈ 0.297 µM)	1 (≈ 2.48 µM)	0.12 (≈ 0.297 µM)	0.5 (≈ 1.24 µM)	> 500	8 (≈ 19.8 µM)	> 500	0.5 (≈ 1.24 µM)	0.5 (≈ 1.24 µM)	8 (≈ 19.8 µM)	0.12 (≈ 0.297 µM)	1 (≈ 2.48 µM)	0.06 (≈ 0.149 µM)	28800	–	–	–	–
C[C@@H](N)C(=O)N[C@@H]1CN(c2nc3c(cc2F)c(=O)c(C(=O)O)cn3C2CC2)[C@H]1C	0.25 (≈ 0.62 µM)	0.5 (≈ 1.24 µM)	0.25 (≈ 0.62 µM)	0.25 (≈ 0.62 µM)	386 (≈ 957 µM)	1 (≈ 2.48 µM)	495 (≈ 1230 µM)	2 (≈ 4.96 µM)	1 (≈ 2.48 µM)	8 (≈ 19.8 µM)	0.12 (≈ 0.297 µM)	2 (≈ 4.96 µM)	0.5 (≈ 1.24 µM)	400	–	–	–	–
C[C@H](N)C(=O)N[C@@H]1CN(c2cc3c(cc2F)c(=O)c(C(=O)O)cn3-c2ccc(F)cc2F)[C@H]1C	1 (≈ 2.11 µM)	1 (≈ 2.11 µM)	2 (≈ 4.22 µM)	1 (≈ 2.11 µM)	> 500	8 (≈ 16.9 µM)	> 500	4 (≈ 8.43 µM)	16 (≈ 33.7 µM)	8 (≈ 16.9 µM)	0.5 (≈ 1.05 µM)	16 (≈ 33.7 µM)	2 (≈ 4.22 µM)	–	–	–	–	–
C[C@@H]1[C@@H](N)CN1c1nc2c(cc1F)c(=O)c(C(=O)O)cn2-c1ccc(F)cc1F	0.5 (≈ 1.24 µM)	0.5 (≈ 1.24 µM)	1 (≈ 2.47 µM)	0.5 (≈ 1.24 µM)	–	4 (≈ 9.89 µM)	–	1 (≈ 2.47 µM)	0.5 (≈ 1.24 µM)	8 (≈ 19.8 µM)	0.25 (≈ 0.618 µM)	2 (≈ 4.95 µM)	0.25 (≈ 0.618 µM)	28300	8.6	400	10.3	–
CC(C)C[C@H](N)C(=O)N[C@@H]1CN(c2nc3c(cc2F)c(=O)c(C(=O)O)cn3C2CC2)[C@H]1C	0.06 (≈ 0.135 µM)	0.12 (≈ 0.269 µM)	0.12 (≈ 0.269 µM)	0.25 (≈ 0.561 µM)	> 500	2 (≈ 4.49 µM)	> 500	0.25 (≈ 0.561 µM)	0.25 (≈ 0.561 µM)	8 (≈ 18 µM)	0.12 (≈ 0.269 µM)	0.25 (≈ 0.561 µM)	0.06 (≈ 0.135 µM)	24900	9.4	63	2	–
C[C@H]1[C@H](N)CN1c1nc2c(cc1F)c(=O)c(C(=O)O)cn2C1CC1 (single isomer, unassigned)	0.015 (≈ 0.0451 µM)	0.015 (≈ 0.0451 µM)	0.015 (≈ 0.0451 µM)	0.06 (≈ 0.181 µM)	16.5 (≈ 49.6 µM)	0.12 (≈ 0.361 µM)	23 (≈ 69.2 µM)	0.015 (≈ 0.0451 µM)	0.06 (≈ 0.181 µM)	0.12 (≈ 0.361 µM)	0.015 (≈ 0.0451 µM)	–	0.015 (≈ 0.0451 µM)	19200	4.6	34	1	–
CC1C(N)CN1c1c(F)cc2c(=O)c(C(=O)O)cn3c2c1OC[C@@H]3C (single isomer, unassigned)	0.015 (≈ 0.0432 µM)	0.06 (≈ 0.173 µM)	0.015 (≈ 0.0432 µM)	0.015 (≈ 0.0432 µM)	–	0.12 (≈ 0.345 µM)	–	0.015 (≈ 0.0432 µM)	0.015 (≈ 0.0432 µM)	0.25 (≈ 0.72 µM)	0.015 (≈ 0.0432 µM)	0.06 (≈ 0.173 µM)	0.015 (≈ 0.0432 µM)	2300	6.9	26	5.9	–
C[C@H]1[C@H](N)CN1c1cc2c(cc1F)c(=O)c(C(=O)O)cn2-c1ccc(F)cc1F (single isomer, unassigned) [CETEFLOXACIN]	0.06 (≈ 0.149 µM)	–	–	–	5.9 (≈ 14.6 µM)	–	8 (≈ 19.8 µM)	–	–	1 (≈ 2.48 µM)	0.06 (≈ 0.149 µM)	–	0.06 (≈ 0.149 µM)	28400	7	64	4	–
C[C@@H]1[C@@H](N)CN1c1c(F)cc2c(=O)c(C(=O)O)cn(C3CC3)c2c1F (stereo in doubt; 22b)	–	–	–	–	–	–	–	–	–	–	–	–	–	13600	12.2	–	–	MIC (Escherichia coli [1]): 0.25 µg/mL (≈ 0.716 µM); MIC (Bacillus cereus): 0.5 µg/mL (≈ 1.43 µM); MIC (Enterobacter cloacae): 0.25 µg/mL (≈ 0.716 µM); MIC (Staphylococcus aureus [2]): 0.25 µg/mL (≈ 0.716 µM); MIC (Enterococcus faecalis): 2 µg/mL (≈ 5.73 µM); MIC (Morganella morganii): 0.25 µg/mL (≈ 0.716 µM); MIC [5]: 0.25 µg/mL (≈ 0.716 µM); MIC (Pseudomonas aeruginosa [6]): 4 µg/mL (≈ 11.5 µM); MIC (Bacillus subtilis): 0.12 µg/mL (≈ 0.344 µM); ED50 (Pseudomonas aeruginosa [9]): 65 mg/kg; ED50 (Escherichia coli [10]): 10.2 mg/kg; MIC (Proteus vulgaris): 0.5 µg/mL (≈ 1.43 µM); MIC (Klebsiella pneumoniae): 0.12 µg/mL (≈ 0.344 µM)
